Results as given in ChEMBL document CHEMBL2163272, “Design, synthesis, and preclinical evaluations of novel 4-substituted 1,5-diarylanilines as potent HIV-1 non-nucleoside reverse transcriptase inhibitor (NNRTI) drug candidates” (J Med Chem, 2012).
≈ marks a conversion by molar mass, not a printed value.

Tests used:
Caco-2 = assay: Apparent permeability of the compound in human Caco2 cells; type: ADME, cell-based
[1] = Aqueous solubility of the compound at pH 7.4 after 4 hrs; type: physicochemical; conditions: buffer, pH 7.4, 4 h
[2] = Aqueous solubility of the compound at pH 2.0 after 4 hrs; type: physicochemical; conditions: for solubility: buffer, pH 2, 4 h; for solubility at 4 h: aqueous, pH 2
[3] = Cytotoxicity against human TZM-bl cells after 4 days by XTT assay; type: cell-based; conditions: 96 h
Procedure, shortened: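 TZM-bl cells (5 × 10^5/mL) exposed to graded compound concentrations at 37 °C for 4 days. XTT (1 mg/mL) with 0.02 μM PMS added, and absorbance at 450 nm read after 4 h.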

[4] = system: Human immunodeficiency virus 1; assay: Antiviral activity against HIV-1 NL4-3 infected in human TZM-bl cells assessed as inhibition of viral replication after 2 days by luciferase reporter gene based luminescence assay; type: functional, organism-based; conditions: Human immunodeficiency virus 1, NL4-3, TZM-bl, 48 h
Procedure, shortened: (§1)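 Single-round infection of TZM-bl cells with 200 TCID50 virus (NL4-3 for wild type) in the presence of graded compound concentrations. Luciferase luminescence was read two days after infection. Run at least in triplicate; mean ± SD reported.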

Liver microsomes [5] = assay: Half life in human liver microsomes at 1 uM; type: ADME, Microsome
Procedure, shortened: (§2)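 Compound at 1 μM final in 0.1 M potassium phosphate pH 7.4 with 0.1 mg/mL human liver microsomes and 5 mM MgCl2, 37 °C. Started with NADPH (1.0 mM final) and quenched with ice-cold ACN at 0, 5, 15, 30, 60 min; duplicate.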

[6] = Selectivity index, ratio of CC50 for human TZM-bl cells to EC50 for HIV-1NL4-3; type: toxicity, cell-based; conditions: read-out: Ratio CC50/EC50
Liver microsomes [7] = assay: Intrinsic clearance in human liver microsomes at 1 uM; type: ADME, Microsome; procedure, shortened: as §2
[8] = system: Human immunodeficiency virus 1; assay: Ratio of EC50 for multidrug-resistant HIV-1 RTMDR to EC50 for wild type HIV-1 NL4-3; type: functional
[9] = system: Human immunodeficiency virus 1; assay: Ratio of EC50 for HIV-1 harboring reverse transcriptase E138K mutant to EC50 for wild type HIV-1 NL4-3; type: functional
[10] = system: Human immunodeficiency virus 1; assay: Ratio of EC50 for HIV-1 harboring reverse transcriptase K101E mutant to EC50 for wild type HIV-1 NL4-3; type: functional
[11] = system: Human immunodeficiency virus 1; assay: Antiviral activity against HIV-1 harboring reverse transcriptase E138K mutant infected in human TZM-bl cells assessed as inhibition of viral replication after 2 days by luciferase reporter gene based luminescence assay; type: functional, organism-based; conditions: Human immunodeficiency virus 1, TZM-bl, 48 h; procedure, shortened: as §1
[12] = system: Human immunodeficiency virus 1; assay: Antiviral activity against multidrug-resistant HIV-1 RTMDR infected in human TZM-bl cells assessed as inhibition of viral replication after 2 days by luciferase reporter gene based luminescence assay; type: functional, organism-based; conditions: Human immunodeficiency virus 1, RTMDR, 48 h; procedure, shortened: as §1
[13] = system: Human immunodeficiency virus 1; assay: Antiviral activity against HIV-1 harboring reverse transcriptase K101E mutant infected in human TZM-bl cells assessed as inhibition of viral replication after 2 days by luciferase reporter gene based luminescence assay; type: functional, organism-based; conditions: Human immunodeficiency virus 1, TZM-bl, 48 h
Procedure, shortened: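 Single-round infection of TZM-bl cells with 200 TCID50 virus (NL4-3 for wild type) in the presence of graded compound concentrations. Luciferase luminescence was read two days after infection. […] Run at least in triplicate; mean ± SD reported.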

SMILES	solubility [1]	solubility [2]	CC50 [3]	EC50 [4]	t1/2 (Liver microsomes [5])	selectivity ratio [6]	intrinsic clearance (CLint) (Liver microsomes [7])	further results
Cc1cc(/C=C/C#N)cc(C)c1Oc1cc(Nc2ccc(C#N)cc2)c(N)cc1[N+](=O)[O-]	0.29 µg/mL (≈ 0.682 µM)	0.29 µg/mL (≈ 0.682 µM)	> 24400 nM	0.63 nM	47.8 min	–	–	Papp (Caco-2): < 2 ×10⁻⁶ cm/s
COC(=O)c1cc(N)c(Nc2ccc(C#N)cc2)cc1Oc1c(C)cc(/C=C/C#N)cc1C	–	–	> 22800 nM	–	283 min	> 8320	20 µL/min/mg	–
Cc1cc(/C=C/C#N)cc(C)c1Oc1cc(Nc2ccc(C#N)cc2)c(N)cc1C(=O)O	–	–	–	–	–	65	–	–
Cc1cc(/C=C/C#N)cc(C)c1Oc1cc(Nc2ccc(C#N)cc2)c(N)cc1C(N)=O	–	–	> 23600 nM	–	–	> 27100	–	Ratio EC50 [8]: 2.1; Ratio EC50 [9]: 10.3; Ratio EC50 [10]: 9.5; EC50 [11]: 9 nM; EC50 [12]: 1.8 nM; EC50 [13]: 8.3 nM; solubility at 4 h [2]: 2.09 µg/mL (≈ 4.94 µM)
CNC(=O)c1cc(N)c(Nc2ccc(C#N)cc2)cc1Oc1c(C)cc(/C=C/C#N)cc1C	–	–	> 9200 nM	–	44.8 min	> 1610	150 µL/min/mg	–
Cc1cc(/C=C/C#N)cc(C)c1Oc1cc(Nc2ccc(C#N)cc2)c(N)cc1CO	–	–	–	–	–	30800	–	Ratio EC50 [8]: 0.7; Ratio EC50 [9]: 7.4; Ratio EC50 [10]: 6.4; EC50 [11]: 3.9 nM; EC50 [12]: 0.4 nM; EC50 [13]: 3.4 nM; solubility at 4 h [2]: 20.9 µg/mL (≈ 50.9 µM)
Cc1cc(CO)cc(C)c1Oc1cc(Nc2ccc(C#N)cc2)c(N)cc1CO	–	–	15900 nM	10 nM	–	1590	–	–
CNC(=O)c1cc2ncn(-c3ccc(C#N)cc3)c2cc1Oc1c(C)cc(/C=C/C#N)cc1C	–	–	> 890000 nM	> 220 nM	–	–	–	–
CNC(=O)c1cc2ncn(-c3ccc(C#N)cc3)c2cc1Oc1c(C)cc(CCC#N)cc1C	–	–	> 890000 nM	> 220 nM	–	–	–	–
CC(=O)/C=C/c1cc(C)c(Oc2cc(Nc3ccc(C#N)cc3)c(N)cc2C(F)(F)F)c(C)c1	–	–	> 8600 nM	10.9 nM	–	> 789	–	–
CC(=O)CCc1cc(C)c(Oc2cc(Nc3ccc(C#N)cc3)c(N)cc2C(F)(F)F)c(C)c1	0.16 µg/mL (≈ 0.342 µM)	0.28 µg/mL (≈ 0.599 µM)	11100 nM	6.85 nM	–	1620	–	–
Cc1cc(C#N)cc(C)c1Oc1cc(Nc2ccc(C#N)cc2)c(N)cc1C(F)(F)F	0.26 µg/mL (≈ 0.616 µM)	0.96 µg/mL (≈ 2.27 µM)	13300 nM	3.79 nM	–	3510	–	–
Cc1cc(N)cc(C)c1Oc1cc(Nc2ccc(C#N)cc2)c(N)cc1C(F)(F)F	–	–	15800 nM	13.8 nM	–	1140	–	–
Cc1cc(/C=C/C#N)cc(C)c1Oc1cc(Nc2ccc(C#N)cc2)c(N)cc1C(F)(F)F	0.24 µg/mL (≈ 0.535 µM)	0.42 µg/mL (≈ 0.937 µM)	15000 nM	9.38 nM	45 min	1600	150 µL/min/mg	–
Cc1cc(CCC#N)cc(C)c1Oc1cc(Nc2ccc(C#N)cc2)c(N)cc1C(F)(F)F	0.24 µg/mL (≈ 0.533 µM)	–	> 7100 nM	1.13 nM	55.7 min	–	120 µL/min/mg	–
Cc1cc(/C=C/C#N)cc(C)c1Oc1cc(Nc2ccc(C#N)cc2)c(N)cc1S(N)(=O)=O	–	–	> 21800 nM	93.7 nM	–	> 233	–	–
Cc1cc(CCC#N)cc(C)c1Oc1cc(Nc2ccc(C#N)cc2)c(N)cc1S(N)(=O)=O	–	–	11100 nM	380 nM	–	29.2	–	–
COC(=O)c1cc(N)c(Nc2ccc(C#N)cc2)cc1Oc1c(C)cc(CCC#N)cc1C	1.21 µg/mL (≈ 2.75 µM)	21.8 µg/mL (≈ 49.5 µM)	> 22700 nM	4.32 nM	186 min	> 5260	40 µL/min/mg	Ratio EC50 [8]: 0.9; Ratio EC50 [9]: 1.7; Ratio EC50 [10]: 3.2; EC50 [11]: 7.5 nM; EC50 [12]: 4.1 nM; EC50 [13]: 14 nM
Cc1cc(CCC#N)cc(C)c1Oc1cc(Nc2ccc(C#N)cc2)c(N)cc1C(=O)O	–	–	14300 nM	96 nM	–	149	–	–
Cc1cc(CCC#N)cc(C)c1Oc1cc(Nc2ccc(C#N)cc2)c(N)cc1C(N)=O	0.06 µg/mL (≈ 0.141 µM)	9.11 µg/mL (≈ 21.4 µM)	> 9400 nM	1.39 nM	42 min	> 6760	160 µL/min/mg	–
CNC(=O)c1cc(N)c(Nc2ccc(C#N)cc2)cc1Oc1c(C)cc(CCC#N)cc1C	8.28 µg/mL (≈ 18.8 µM)	44.7 µg/mL (≈ 102 µM)	> 9100 nM	2.73 nM	55.7 min	> 3330	120 µL/min/mg	Ratio EC50 [8]: 2.9; Ratio EC50 [9]: 3.7; Ratio EC50 [10]: 5.1; EC50 [11]: 10 nM; EC50 [12]: 8 nM; EC50 [13]: 14 nM
Cc1cc(CCC#N)cc(C)c1Oc1cc(Nc2ccc(C#N)cc2)c(N)cc1C(=O)NN	–	–	> 22700 nM	19.1 nM	–	> 1190	–	–
Cc1cc(CCC#N)cc(C)c1Oc1cc(Nc2ccc(C#N)cc2)c(N)cc1CO	18.8 µg/mL (≈ 45.6 µM)	89.8 µg/mL (≈ 218 µM)	> 23800 nM	0.39 nM	20.9 min	> 61000	330 µL/min/mg	Ratio EC50 [8]: 4.6; Ratio EC50 [9]: 7.4; Ratio EC50 [10]: 8.7; EC50 [11]: 2.9 nM; EC50 [12]: 1.8 nM; EC50 [13]: 3.4 nM
Cc1cc(CCC#N)cc(C)c1Oc1cc(Nc2ccc(C#N)cc2)c(N)cc1N	–	–	> 25000 nM	7.3 nM	–	> 3420	–	–
Cc1cc(C#N)cc(C)c1Oc1nc(Nc2ccc(C#N)cc2)nc(N)c1Br [ETRAVIRINE]	–	–	–	1.51 nM	–	–	–	–
